High-throughput results from PubChem.
SMARCA2 activ = SMARCA2 function activation, primary screen. MG213 cells, MMTV-luciferase reporter, dexamethasone, overnight. activation, % at 9.1 µM. actives 1% (n = 370,000). AID 652017; in the data active means activation above about 7.8%;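 further: 0% = vehicle wells and 100% = reference activator wells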
TAG inh = inhibitors of triacylglycerol accumulation; H9c2 cells, Nile Red lipid (TAG) fluorescence; cells loaded with 200 µM oleic acid; inhibition, % at 12.5 µM; AID 651582; actives 0.66% (n = 230,000);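 active means pattern-corrected inhibition of lipid staining of at least 50% with the nuclear-stain viability signal not falling by more than 50%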;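 further: 0% = DMSO wells and 100% = triacsin C control wells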
Efflux pump mplx = blocks antifungal efflux pumps in multiplex yeast assay. S. cerevisiae Candida pump triplex, Nile Red efflux. inhibition, % at 10 µM. actives 0.44% (n = 330,000). AID 485275;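 active means plate passing quality check with inhibition over a set limit, or well fluorescence over plate mean plus 4 SD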;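 further: Nile Red retained in pooled yeast measured as flow cytometry median fluorescence; 0% = buffer negative control and 100% = Enniatin B positive control; higher means more Nile Red kept so more efflux inhibition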
AHR act = activators of human aryl hydrocarbon receptor; AID 2796; actives 2.5% (n = 320,000); AHR-responsive luciferase reporter cells, luminescence; P35869; activation, % at 5 µM; in the data active means activation above about 47%;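 further: 0% = vehicle wells and 100% = reference agonist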
TbMetRS inhib = blocks T. brucei methionyl-tRNA synthetase activity; purified T. brucei MetRS, ATP depletion, Kinase-Glo luminescence; inhibition, % at 11.9 µM; actives 0.4% (n = 360,000);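 active means inhibition above a per-plate cutoff of the control wells' mean inhibition plus 3 SD, cut at about 5.5% in these data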;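 further: 0% = DMSO wells median and 100% = median of wells with control inhibitor compound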
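assay system = parasite MetRS enzyme | timing = 15 min preincubation, 2 h reaction, all 25 °C | evaluation = percent inhibition relative to median high and low control wells | medium = HEPES buffer containing pyrophosphatase, BSA, spermine, DTT | compound = single dose, 11.9 µM final nominal, 0.9% final DMSO | detection = Kinase-Glo luminescence, ATP depletion format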
An asterisk follows results filed as active; x = no result given. An excerpt weighted towards active compounds, which were near 4.1% of everything screened.

SMILES	SMARCA2 activ	TAG inh	Efflux pump mplx	AHR act	TbMetRS inhib
O=C(Nc1ccccc1C(=O)N/N=C/c1ccccc1)c1ccco1	0	x	0	48*	-1
Cc1cc(C(=O)N(C)C2CCCCC2)no1	-1	-2	0	2	-1
O=C(NNC(=O)c1ccc(NC(=O)c2ccccc2)cc1)c1ccc(F)cc1	-1	-5	0	1	0
CC(C)Cc1nnc(NC(=O)CCC(=O)Nc2ccccc2)s1	-2	x	0	0	0
CCn1c(=O)n(CC(=O)N2CCN(c3ccc(F)cc3)CC2)c(=O)c2ccccc21	-4	x	x	x	x
Cn1c(SCC(=O)NCC2CCCO2)ncc(C(=O)Nc2ccc(Cl)cc2)c1=O (centres undefined)	2	4	0	56*	0
COCCOC(=O)C1=C(C)NC2=C(C(=O)CC(c3cccs3)C2)C1c1ccsc1 (centres undefined)	-1	x	0	50*	0
O=C(Cc1ccc(Cl)cc1)Nc1cccc(S(=O)(=O)Nc2ccccc2F)c1	-3	x	0	4	0
Cn1c(=O)n(/N=C/c2ccccc2)c2ccccc21	4	x	0	62*	0
CCOC(=O)[C@]12CCCC3=C1N(CCC3)C(=O)[C@@H](CC(=O)NCc1cccc3ccccc13)C2	0	x	x	x	x
Cc1ccc(C2=[N+]([O-])C(C)(C)N(O)C2(C)C)cc1	-4	0	0	4	0
Cc1oc2c(c1C(=O)c1ccccc1)C(=O)C(=O)c1ccccc1-2	-9	-8	0	64*	-1
CCn1cc(Br)c(C(=O)Nc2nccs2)n1	4	x	0	57*	-1
Cc1ccc(-c2cnc(SCCNC(=O)c3ccco3)[nH]2)cc1	-1	-7	0	61*	0
NC(N)=Nc1nc(-c2ccccc2)c2ccccc2n1	0	17	0	68*	0
Cn1c(-[n+]2c(-c3ccccc3)cc(-c3ccccc3)cc2-c2ccccc2)nc2c([N+](=O)[O-])cccc21	-1	x	0	68*	-1
O=C(c1cccn2c(=O)c3cc(Cl)ccc3nc12)N1CCOCC1	1	x	0	91*	0
Nc1ccc2c(c1)OCCOCCOCCOCCOCCO2	-3	-8	0	-1	0
CN(C)c1ccc(N=Nc2ccccc2Br)cc1	6	x	0	53*	0
N#Cc1c(-c2cccc(Br)c2)cc(-c2cccnc2)nc1N	-1	x	0	23	0
COCCCN1C(=O)[C@H](CC(=O)NCc2cccs2)[C@]2(C(=O)OC)CCCCC=C12	-2	x	x	x	x
CCOc1cc2[nH]c(=S)n(Cc3ccc(C)o3)c(=O)c2cc1OCC	5	x	0	65*	-1
COc1ccccc1N(C(=O)CCl)c1cn(C(C)=O)c2ccccc12	-12	74*	0	7	0
Cn1c(N2CCN(C(=O)Nc3ccc(F)cc3)CC2)nc2ccccc21	1	-8	0	-9	-1
COC(=O)C(C(=O)OC)[C@H]1C=C[C@@H](C(=O)NS(=O)(=O)c2ccc(C)cc2)N(C(C)=O)C1	-2	x	x	x	x
SMILES	SMARCA2 activ	TAG inh	Efflux pump mplx	AHR act	TbMetRS inhib
CCOC(=O)Nc1nc(-c2ccccc2)c(C(=O)c2ccc(Cl)cc2)s1	-1	59*	0	8	-1
CCOc1ccccc1NC(=O)c1cccc(NC(=O)CC(c2ccccc2)c2ccccc2)c1	-3	x	0	-4	-1
CCN(CC)c1ccc(/C=C/C(=O)C2C(=O)C=C(C)OC2=O)cc1 (centres undefined)	5	-66	7.6*	27	-1
COC(=O)[C@]12C[C@H](CC(=O)NCc3ccc(OC)c(OC)c3)C(=O)N(Cc3cccc4ccccc34)C1=C[C@H](C(C)C)O[C@@H]2C1CC1	-4	x	x	x	x
Nc1cccnc1Sc1ccc([N+](=O)[O-])cn1	1	-10	x	x	0
COc1cc(OC)cc(C(=O)Nc2c(F)cccc2F)c1	-2	1	0	59*	1
COC(=O)[C@]12C[C@H](CC(=O)N3CCCC3)C(=O)N(CCC3=CCCCC3)C1=C[C@H](COCc1ccccc1)O[C@@H]2C	0	x	x	x	x
CCOc1ccccc1NC(=O)c1cccc2ccccc12	0	-13	0	74*	-1
CCOC(=O)[C@]12CCCC=C1N(Cc1ccc(OC)cc1)C(=O)[C@@H]2CC(=O)N1CCC(c2ccccc2)CC1	-5	x	x	x	x
C=CCCC(=O)N1CCC(C(=O)NC2CCCc3ccccc32)CC1 (centres undefined)	-2	x	x	x	x
CCOC(=O)[C@]12CCCCC/C=C\1N(CCc1ccc(Cl)cc1)C(=O)[C@H]2CC(=O)NCCC(C)C	-1	x	x	x	x
O=c1c2[nH]c3ccccc3c2ncn1CCCn1ccnc1	0	-13	0	66*	0
CCOc1ccccc1NC(=O)c1ccccc1NC(=O)c1ccco1	-1	x	0	70*	-1
O=C(Nc1ccccc1Cl)c1csc(-c2cccnc2)n1	1	-8	0	48*	-1
COc1ccc(N2CCN(CCCNC(=O)COc3ccc(C)cc3)CC2)cc1	-5	x	x	x	x
O=C1NC(N2CCOCC2)=N/C1=C/c1ccc2c(c1)OCO2	-1	-3	0	54*	0
CC(=O)OCCCN1CCC2(CCC(c3ccccc3)CC2)C1=O (centres undefined)	-3	x	x	x	x
O=C(NCCc1ccccc1)OCc1cn(Cc2ccc(C(F)(F)F)cc2)nn1	-2	x	x	x	x
COc1ccc(N2CCN(C(=O)C3CCN(S(=O)(=O)c4ccc5c(c4)CC(C)N5C(=O)C4CC4)CC3)CC2)cc1 (centres undefined)	-3	x	x	x	x
O=C1CSc2ccc(C(=O)N3CCCC(C(=O)N4CCCCC4)C3)cc2N1 (centres undefined)	-2	x	x	x	x
O=C(NCc1ccccc1)C1(C(=O)C2CC2)CC(c2ccccc2C(F)(F)F)=NO1 (centres undefined)	0	x	x	x	x
O=C1c2ccccc2C(=O)C1c1ccnc2ccccc12	6	-2	0	62*	-1
CCOC(=O)c1ccc(-c2c(-c3ccccc3OC)sc3cc4c(cc23)OCO4)cc1F	2	x	2	48*	0
COc1ccc2c(c1)sc1nc(-c3ccccc3)cn12	-3	45	0	57*	-2
O=C1c2cccc3cccc(c23)C(=O)N1CCCN(C(=O)c1cccs1)c1cccc(F)c1	-2	x	0	51*	0
CC(=O)COc1cccc2ccc(/C=C/c3ccc(Br)s3)nc12	-2	-14	0	72*	-2
COc1ccccc1N1CCN(S(=O)(=O)c2cn(C)c(=O)n(C)c2=O)CC1	0	-11	0	65*	0
O=C(c1cc2cc(F)ccc2[nH]1)N1CCN(Cc2ccc3c(c2)OCO3)CC1	2	x	0	18	2
CC(C)CC1Nc2ncnc(N3CCN(c4ccccc4)CC3)c2N(Cc2ccc(Cl)cc2)C1=O (centres undefined)	0	13	0	3	0
Fc1ccccc1NC(=S)N/N=C/c1ccccc1Br	5	10	0	124*	1
